Experimental data as given in publication PMC7134392 (ChemMedChem, 2018).

Columns and labels:
[1] = tested on: RAW264.7 cells; assay: Toxicity; format: cell-based; conditions: read-out: IC50 Toxicity (Tox.), Alamar blue cell viability
How it was run: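 RAW264.7 cells were grown in RPMI 1640 with 10% FCS, 50 μM 2-mercaptoethanol and penicillin/streptomycin. Cells were seeded at 50,000 per well in phenol-red-free medium ≥12 h beforehand. In the TNFα assay setting, cells were dosed with test compound from 50 μM to 0.023 μM (three-fold steps) or DMSO. Viability was read by Alamar blue. Means ± SD are from 3 independent experiments.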

[2] = biological target: T1, full-length human estrogen receptor α (Homo sapiens, UniProt P03372); assay: Competitive radiometric ligand binding assay, ERα; conditions: relative binding affinity, estradiol = 100; single determinations for RBA < 0.01
T1 sequence (P03372 1-595): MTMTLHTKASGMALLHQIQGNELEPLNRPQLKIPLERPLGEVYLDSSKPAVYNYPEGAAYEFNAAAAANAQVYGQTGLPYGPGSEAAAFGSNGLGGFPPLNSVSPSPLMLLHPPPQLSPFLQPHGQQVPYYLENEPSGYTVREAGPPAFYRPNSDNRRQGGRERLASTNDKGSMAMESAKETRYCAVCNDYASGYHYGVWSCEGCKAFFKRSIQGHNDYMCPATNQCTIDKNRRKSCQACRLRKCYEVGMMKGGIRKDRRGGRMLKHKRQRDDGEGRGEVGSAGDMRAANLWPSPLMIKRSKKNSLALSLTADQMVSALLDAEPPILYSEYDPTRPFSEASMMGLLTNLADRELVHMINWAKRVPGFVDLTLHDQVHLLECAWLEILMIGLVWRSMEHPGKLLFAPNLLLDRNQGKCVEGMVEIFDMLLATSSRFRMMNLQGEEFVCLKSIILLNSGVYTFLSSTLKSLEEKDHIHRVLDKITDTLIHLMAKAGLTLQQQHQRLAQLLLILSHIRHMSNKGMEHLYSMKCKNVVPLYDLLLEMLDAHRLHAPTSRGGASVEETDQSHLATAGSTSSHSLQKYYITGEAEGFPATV

[3] = biological target: full-length human estrogen receptor β (Homo sapiens, UniProt Q92731); assay: Competitive radiometric ligand binding assay, ERβ; conditions: relative binding affinity, estradiol = 100; single determinations for RBA < 0.01
full-length human estrogen receptor β, sequence (Q92731 whole entry): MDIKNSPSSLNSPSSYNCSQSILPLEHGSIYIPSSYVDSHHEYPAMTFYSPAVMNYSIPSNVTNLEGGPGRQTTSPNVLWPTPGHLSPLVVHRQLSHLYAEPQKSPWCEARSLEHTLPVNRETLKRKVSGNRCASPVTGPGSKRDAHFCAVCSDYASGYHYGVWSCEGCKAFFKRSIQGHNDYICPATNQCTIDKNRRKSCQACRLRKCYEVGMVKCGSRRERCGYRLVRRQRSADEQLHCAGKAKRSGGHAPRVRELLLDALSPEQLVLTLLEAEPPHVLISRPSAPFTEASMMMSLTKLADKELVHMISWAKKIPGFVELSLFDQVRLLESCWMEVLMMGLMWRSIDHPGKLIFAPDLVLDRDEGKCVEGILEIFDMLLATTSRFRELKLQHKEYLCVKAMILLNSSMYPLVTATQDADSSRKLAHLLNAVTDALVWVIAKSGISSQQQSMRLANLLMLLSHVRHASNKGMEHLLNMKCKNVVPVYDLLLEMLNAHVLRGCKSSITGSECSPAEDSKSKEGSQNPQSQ
How it was run: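 Full-length human ERβ incubated with radiolabelled estradiol tracer and competing test compound on ice for 18–24 h. Receptor-bound tracer was adsorbed onto hydroxyapatite, washed with buffer, and counted by scintillation. Affinity was expressed as RBA relative to estradiol = 100. Most values are the average of 2–3 determinations ± SD.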

- RBA ERα [2]: 12.0 ± 2.0
- RBA ERβ [3]: 0.05 ± 0.01
SMILES: Cc1c(-c2ccc(O)cc2)nn(-c2ccc(O)cc2)c1-c1ccc(OCCN2CCCCC2)cc1 [Compound 1, methyl-piperidino-pyrazole]
- IC50 [1]: 11.5 ± 2.4 µM
